Columns and labels:
[1] = Inhibition of soybean 15-lipoxygenase; parameters: species or system Glycine max
Procedure, shortened: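 Soybean 15-lipoxygenase (final 167 U/mL, kept on ice) in 0.2 M borate buffer pH 9.00 with linoleic acid (134 µM) substrate. Activity followed as absorbance increase at 234 nm from 30 to 90 s after enzyme addition. Compounds added in ethanol (final 1%); ethanol-only uninhibited controls measured at regular intervals. IC50 by linear interpolation between points around 50% activity.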

[2] = Partition co-efficient, log P of the compound; type: physicochemical; details: octanol/water

| SMILES | IC50 [1] [µM] | logP [2] |
| --- | --- | --- |
| Cc1nc(N2CCN(C)CC2)nc2c1Nc1ccccc1S2 | 18 | 1.95 |
| Cc1nc(N2CCCC2)nc2c1Nc1ccccc1S2 | 48 | 2.49 |
| Cc1nc(N2CCC(C)CC2)nc2c1Nc1ccccc1S2 | 76 | 2.98 |
| Cc1nc(N2CCCCC2)nc2c1Nc1ccccc1S2 | 58 | 2.74 |
| Cc1nc(N2CCN(c3ccccc3)CC2)nc2c1Nc1ccccc1S2 | > 200 | 3.15 |
| CCN1CCN(c2nc(C)c3c(n2)Sc2ccccc2N3)CC1 | 34 | 2.19 |
| Cc1nc(N2CCC(O)CC2)nc2c1Nc1ccccc1S2 | > 200 | 1.95 |
| Cc1nc(N2CCOCC2)nc2c1Nc1ccccc1S2 | 53 | 1.7 |

— ChEMBL document CHEMBL1142901, “Design and synthesis of pyrimido[4,5-b][1,4]benzothiazine derivatives, as potent 15-lipoxygenase inhibitors” (Bioorg Med Chem, 2007)
